Measurements published in the array DNA melting data of Ke et al. (doi:10.1101/2024.01.08.574731).

Experiments:
[1] = folding enthalpy; higher = less favourable; fluorescence melt of hairpins on a sequencing array, two-state fit; details: sodium 0.088 M
Procedure, shortened: (§1)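 With Cy3 and quencher oligos annealed, library hairpins on a sequenced MiSeq flow cell were imaged for Cy3 fluorescence in 50 mM Na-HEPES pH 8.0, 25 mM NaCl, in 2.5 °C steps up to 60 °C. Melting temperature and folding enthalpy were derived from bootstrapped two-state fits of signals normalised to pre-quench Cy3 and to control constructs. Four replicates were combined by inverse variance, with fitted temperatures raised by 9.35 °C to match UV melts.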

[2] = melting temperature; fluorescence melt of hairpins on a sequencing array, two-state fit, raised by 9.35 °C to match UV melts; details: sodium 0.088 M
Procedure, shortened: as §1

Row | Sequence | folding enthalpy [1] [kcal/mol] | Tm [2] [°C]
1 | GATCAATATATTGATC ((((((....)))))) | -47.1 | 49.1
2 | GGCATCCGAAAGGAGGCC (((.(((....))).))) | -38.2 | 69.3
3 | GCGTGCGAAAGCACTCGC ((((((....)))..))) | -12.4 | 51.5
4 | GCATCGGGAAACTGGTGC (((.(.(....).).))) | -29 | 42.7
5 | GTGCCACGAAAGTGCAC (((.(((....)))))) | -27.5 | 58.5
6 | GTGGTCGAAAGACGACAC ((((((....)))..))) | -15.4 | 47.2
7 | GACGGCGGAAACGCCATC ((.((((....)))).)) | -13.2 | 41.1
8 | GCACCGCGAAAGCTGCGC ((.(.((....)).).)) | -24.4 | 47.4
9 | GCAGCGCGAAAGCCATGC (((..((....))..))) | -14.9 | 45.1
10 | GAAGGCGAAAGCCCTTC ((((((....))).))) | -15.3 | 52.1
11 | GCAATAGAAATATTGC ((((((....)))))) | -26.5 | 46.4
12 | GATCGATCATTCGATC ((((((....)))))) | -39.5 | 53.7
13 | GGTTACGAAAGTAATACC ((((((....)))..))) | -14.9 | 33.5
14 | GGGTCCCGAAAGGGTCCC (((.(((....))).))) | -31 | 64.9
15 | GATCAACCCCTTGATC ((((((....)))))) | -35.2 | 45.5
16 | GAAGCCGAAAGGCCATTC ((((((....)))..))) | -8.97 | 28
17 | GGTCCCGAAAGGGGTACC ((((((....)))..))) | -17.2 | 44.9
18 | GCGAACGAAAGTTGACGC ((((((....)))..))) | -23 | 44.1
19 | GATCGTGCTAACGATC ((((((....)))))) | -37.7 | 66.3
20 | GCCCACGAAAGTGTAGGC ((((((....)))..))) | -24.5 | 52.8
21 | AACTGGAAACAGTT (((((....))))) | -16.8 | 38.8
22 | GTTTTCGCGAAAGCGAAC (((..(((....)))))) | -8.54 | 40.1
23 | GATTCTGGAAACAGAATC (((((((....))))))) | -43.9 | 55

Row | Sequence | folding enthalpy [1] [kcal/mol] | Tm [2] [°C]
24 | GCAGTCGAAAGACCTTGC ((((((....)))..))) | -13.3 | 33.8
25 | GAGAAGCGAAAGCTGCTC (((.(((....))).))) | -27.4 | 58.1
26 | GATGTGGGAAACCATGTC ((..(((....)))..)) | -32.6 | 34.9
27 | GCTCTTGGAAACAGGAGC ((((.((....)).)))) | -33.9 | 48.9
28 | GAGACTGGAAACGGTCTC (((((.(....).))))) | -46 | 49.9
29 | GCAACCGAAAGGTCATGC ((((((....)))..))) | -13 | 32.3
30 | GCAGTGGCGAAAGCCTGC (((..(((....)))))) | -19.3 | 58.3
31 | GATCGCTGAGCGATC ((((((...)))))) | -31 | 69
32 | GATGGCGAAAGCCGATC ((((((....))).))) | -15.4 | 47.6
33 | GACAAGGCGAAAGCCGTC (((..(((....)))))) | -8.66 | 40.9
34 | GTCCACGGAAACGTGAAC ((.((((....)))).)) | -18.1 | 45.5
35 | GTTACAGGAAACTGTAGC (.(((((....))))).) | -22.6 | 38.9
36 | GGAGGCCGAAAGGCTTCC (((.(((....))).))) | -28.9 | 64.2
37 | GTTCGCTCGAAAGAGAAC (((..(((....)))))) | -19.8 | 37.5
38 | GGCAACGAAAGTTTGGCC ((((((....)))..))) | -27.3 | 46.4
39 | GGCACGGGAAACCGTACC ((.((((....)))).)) | -34.4 | 48.4
40 | GCCTTGCCGAAAGGCGGC (((..(((....)))))) | -10.8 | 67.5
41 | GCGACCTTCGC ((((...)))) | -25.4 | 48.2
42 | GTGCACCGAAAGGTACAC (((.(((....))).))) | -36.5 | 53.7
43 | GCGGTGACGAAAGTCCGC (((..(((....)))))) | -30.8 | 57.2
44 | GCCAAGGGAAACCTTAGC ((.((((....)))).)) | -19.3 | 33.2
45 | GGGCATGGAAACATGCTC (.(((((....))))).) | -30.1 | 55.4
46 | GCGGGTTCCGC ((((...)))) | -25.4 | 57.2

Row | Sequence | folding enthalpy [1] [kcal/mol] | Tm [2] [°C]
47 | CGCCCGGAAACGGTGCG ((((((....))).))) | -31.7 | 57.9
48 | GAAGCTGGAAACGGTTTC (((.(.(....).).))) | -10.3 | 26
49 | GATAAGGGAAACCTTGTC ((.((((....)))).)) | -20.7 | 37.9
50 | GCAATTGGAAACAACTGC (((.(((....))).))) | -26.6 | 34.8
51 | GACCCCGAAAGGGGCGTC ((((((....)))..))) | -11.7 | 61.4
52 | GTTAAAACGAAAGTTAAC (((..(((....)))))) | -16.6 | 26.3
53 | GACAAGCGAAAGCTAGTC (((.(((....))).))) | -23 | 52
54 | GCCACGCGAAAGCTTAGC ((.(.((....)).).)) | -6.78 | 30.1
55 | GATCATGAGCATGATC ((((((....)))))) | -36.8 | 48
56 | GGACTGGGAAACCGGTTC (.((.((....)).)).) | -25.5 | 37.5
57 | GCACACCGAAAGGTTTGC (((.(((....))).))) | -40.7 | 52.3
58 | GCGGGTGGAAACACTCGC (((.(((....))).))) | -40.8 | 60.7
59 | GTCGTTGCGAAAGCAGAC (((..(((....)))))) | -21.1 | 49.2
60 | CGCGGAACGGTCCGCG ((((((....)))))) | -38.7 | 61.6
61 | GGAACAGGAAACTGCTCC (((.(((....))).))) | -31.1 | 40.8
62 | GTCCCCCCGAAAGGGGAC (((..(((....)))))) | -16.9 | 59.5
63 | GGCAGCGAAAGCTGCGCC ((((((....)))..))) | -6.68 | 65.7
64 | GCACCCGAAAGGGCTGC ((((((....))).))) | -31.4 | 55.2
65 | GGGACAGGAAACTGCCCC (((.(((....))).))) | -35.2 | 50.8
66 | CGGAGCCGGAAACGGCCG (((..(((....)))))) | -11.2 | 46.6
67 | GTGACTCCGAAAGGACAC (((..(((....)))))) | -9.23 | 35.4
68 | GCACCGCGAAAGCCGCGC ((.(.((....)).).)) | -16.8 | 41.4
69 | CGTGTCCGGAAACGGACG (((..(((....)))))) | -7.66 | 48.1

Row | Sequence | folding enthalpy [1] [kcal/mol] | Tm [2] [°C]
70 | GGTGTCGAAAGACCAACC ((((((....)))..))) | -15.3 | 37.5
71 | GATCCTCCCCAGGATC ((((((....)))))) | -43.7 | 50.4
72 | GTTGCTCGAAAGAGTAAC (((.(((....))).))) | -35.1 | 52.4
73 | GCATTCGAAAGAAGTTGC ((((((....)))..))) | -7.36 | 26
74 | GGTCAAACGAAAGTTACC (((..(((....)))))) | -15.1 | 30.3
75 | GTTGCCGAAAGGCGGAAC ((((((....)))..))) | -7.95 | 32.8
76 | GATCCAGAGATGGATC ((((((....)))))) | -34.5 | 52.3
77 | GGTTCCGGAAACGGAGTC (..((((....))))..) | -11.7 | 34.1
78 | GATCTTAGGAAGATC ((((((...)))))) | -30.5 | 43.3
79 | GCTGTGCGAAAGCAATGC ((..(((....)))..)) | -19.1 | 42.8
80 | GAAACACCGAAAGGTTTC (((..(((....)))))) | -17.4 | 31.9
81 | GCAACGGAAACGTTGC ((((((....)))))) | -32.6 | 68.3
82 | GATCTTCAGAAAGATC ((((((....)))))) | -29.7 | 41.7
83 | GCGGTACCGAAAGGTCGC (((..(((....)))))) | -26.3 | 55.4
84 | GCCTAACGAAAGTTTGGC (((.(((....))).))) | -50.4 | 54.2
85 | GCACCTGGAAACAGATGC (((.(((....))).))) | -28.4 | 44
86 | GATCTTGTGAAAGATC ((((((....)))))) | -37.3 | 51.2
87 | GACATGGGAAACCATGCC (.(((((....))))).) | -15.1 | 42.8
88 | GTGTCGGGAAACCGGTAC ((..(((....)))..)) | -22.7 | 37.6
89 | GCCAGCGAAAGCTAAGGC ((((((....)))..))) | -21.2 | 53.7
90 | GCGGAAATCCGC ((((....)))) | -20.4 | 51.6
91 | GCACATGGAAACATATGC (((.(((....))).))) | -26 | 36
92 | GCAGGCGAAAGCCTGTGC ((((((....)))..))) | -14.2 | 68.2
